Test results reported in PubChem BioAssay.
Results filed as inconclusive are left out.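 The calls were made as follows, unless noted: active = viability increase at or above a cutoff of the median across tested compounds plus 3 SD (cut at about 8.5% in these data, passing the limit was not always enough); inconclusive = some gains above the cutoff, reason not given; inactive = the rest.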

Tests used:
[1] = S. cerevisiae growth inhibition in permissive medium (OD615), pilot counter-assay for S. cerevisiae lifespan shortening project, permissive growth control (AID 705;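 active = growth inhibition above 25% in both replicates, a cutoff set 3 SD above the mean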); conditions: OD615, 24 h, at 10 µM, stronger effect = higher value
In short: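 Test system: Saccharomyces cerevisiae strain carrying genetically modified DeaD replicative-lifespan system; buffer or medium: SC raffinose/galactose permissive medium; dosing: one dose 10 µM, DMSO 0.25% final; times: 24 h exposure, 30 °C; measured by: OD at 615 nm; read-out basis: growth inhibition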

[2] = S. cerevisiae growth inhibition in restrictive medium, OD615, pilot screen, restrictive growth control, yeast lifespan reduction project (AID 706;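 active = growth inhibition above a set limit, 3 SD over mean compound inhibition, in both replicates, cut at about 43% in these data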;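 also: modified DeaD lifespan yeast strain shifted to restrictive glucose medium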); conditions: OD615, 48 h, at 10 µM, stronger effect = higher value
In short: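 material = engineered S. cerevisiae DeaD strain | buffer or medium = glucose-based CSMM-D restrictive medium | dosing = one concentration, 10 µM final, 0.25% DMSO | schedule = 4 h pre-growth plus 48 h compound exposure, 30 °C | detection = OD615 absorbance reading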

[3] = doxorubicin toxicity protection in MRP-1 cells – H69AR cells, CellTiter-Glo, duplicate, MRP-1 activator project, pilot screen (AID 807); conditions: H69AR viability with doxorubicin, CellTiter-Glo luminescence; at 10 µM; stronger effect = higher value;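 also: compound pretreatment 18-22 h then 72 h combined with doxorubicin; 0% = doxorubicin alone and 100% = vehicle without doxorubicin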
[4] = viability of HCT116 without oncogenic beta-catenin – human colon tumor cells, pilot screen (AID 823;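 active = cell viability at or below a set limit in both duplicate runs, the limit being the all-compound median minus 4 SD, cut at about 23% in these data, passing the limit was not always enough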;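 also: 0% = wells killed by 20 µM Hyamine and 100% = untreated DMSO cell wells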); conditions: HCT116 beta-catenin knockout viability, CellTiter-Glo, 60 h; at 10 µM; stronger effect = lower value
[5] = viability of PTEN-null HCT116 cells – cell-based, HCT116 clonal line, CellTiter-Glo, pilot screen (AID 824;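 active = viability at or below 27.92% in each of two runs, the all-compound median minus 4 SD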;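 also: 0% = 20 µM Hyamine control and 100% = vehicle cell control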); conditions: HCT116 PTEN-deleted viability, 60 h, at 10 µM, stronger effect = lower value
[6] = RAM pathway blockade in budding yeast – dse1pr::URA3 reporter, 5-FOA selection, pilot screen (AID 869;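 active = inhibition over a set limit, the all-compound mean plus 3 SD, in both replicate runs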;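 also: 0% = DMSO wells with no growth and 100% = 10 µM 1-NA-PP1 with full growth; RAM network block rescues cells from 5-FOA so hits raise OD615 growth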); conditions: S. cerevisiae dse1pr::URA3 5-FOA growth, OD615, 2 d; at 10 µM; stronger effect = higher value; strain carries analog-sensitive mutant Cbk1 kinase
[7] = RAM signaling pathway blockade in yeast – S. cerevisiae, Pdr1DBD-CYC8 efflux-inhibited sensitized strain, primary screen (AID 1298;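 active = RAM network inhibition above 8.4% in each of two replicates, 3 SD over the compound average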;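 also: 0% = DMSO untreated cells without growth and 100% = 10 µM 1-NA-PP1 full growth; higher means more yeast growth rescued from 5-FOA killing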); conditions: S. cerevisiae cbk1-as DSE1-URA3 strain, 5-FOA growth OD615, 2 d; at 50 µM; stronger effect = higher value

CC(=O)c1ccc(NC(=O)C2CCC(C)(C(=O)O)C2(C)C)cc1 (stereo not drawn)
inactive: growth inhibition [1] -7.29% | growth inhibition [2] -11.9% | viability increase [3] -0.27% | viability [4] 97.9% | viability [5] 106% | inhibition [6] 2.73% | RAM network inhibition [7] 3.04%

COc1ccccc1CNS(=O)(=O)c1ccc2c(c1)oc(=O)n2C
inactive: growth inhibition [1] -4.47% | growth inhibition [2] -0.685% | viability increase [3] -0.99% | viability [4] 101% | viability [5] 86.7% | inhibition [6] 0.795% | RAM network inhibition [7] 0.32%

O=C(Cc1cccs1)NCCn1ccc2ccccc21
inactive: growth inhibition [1] -14.2% | growth inhibition [2] -11.5% | viability increase [3] -1.16% | viability [4] 90.3% | viability [5] 87.1% | inhibition [6] 0.32% | RAM network inhibition [7] 9.88%

CC12CCC(C(=O)NCc3ccco3)(OC1=O)C2(C)C (stereo not drawn)
inactive: growth inhibition [1] -9.57% | growth inhibition [2] -9.65% | viability increase [3] -2.96% | viability [4] 98.3% | viability [5] 93.2% | inhibition [6] 1.42% | RAM network inhibition [7] -0.27%

COC(=O)CN(c1ccc(C(C)C)cc1)S(=O)(=O)c1c(C)[nH]c(=O)[nH]c1=O
inactive: growth inhibition [1] -0.6% | growth inhibition [2] 11.3% | viability increase [3] -2.38% | viability [4] 88.8% | viability [5] 94.6% | inhibition [6] 2.21% | RAM network inhibition [7] 2.71%

CCC(=O)N1c2ccccc2-c2nnc(SC)nc2OC1c1ccc(N(C)C)cc1 (stereo not drawn)
inactive: growth inhibition [1] -3.95% | growth inhibition [2] 4.3% | viability increase [3] -6.55% | viability [4] 93.8% | viability [5] 91.5% | inhibition [6] 3.08% | RAM network inhibition [7] 1.82%

COc1ccccc1NC(=O)CSc1nnc(-c2ccccc2)o1
inactive: growth inhibition [1] -16% | growth inhibition [2] -11% | viability increase [3] -0.16% | viability [4] 77.6% | viability [5] 71.1% | inhibition [6] 2.4% | RAM network inhibition [7] 1.53%

O=c1oc2ccccc2n1Cc1ccccc1Cl
inactive: growth inhibition [1] -1.38% | growth inhibition [2] 8.91% | viability increase [3] -0.37% | viability [4] 97.1% | viability [5] 99.5% | inhibition [6] 1.56% | RAM network inhibition [7] 0.31%

N#Cc1c2n(c3c(=O)n(CC(=O)c4ccc(Br)cc4)cnc13)CCCC2
inactive: growth inhibition [1] -18.3% | growth inhibition [2] -5.47% | viability increase [3] -0.17% | viability [4] 86.1% | viability [5] 86% | inhibition [6] 0.885% | RAM network inhibition [7] 2.03%

O=C(Cn1cc2c(n1)CCCC2)N1CCCc2ccccc21
inactive: growth inhibition [1] 1.09% | growth inhibition [2] 4.04% | viability increase [3] -1.6% | viability [4] 98.6% | viability [5] 100% | inhibition [6] 0.85% | RAM network inhibition [7] 1.48%

CCS(=O)(=O)N1CCN(Cc2nc3ccccc3c(=O)[nH]2)CC1
inactive: growth inhibition [1] -12.6% | growth inhibition [2] -14.4% | viability increase [3] 0.44% | viability [4] 97.5% | viability [5] 91.8% | inhibition [6] 1.33% | RAM network inhibition [7] 6.05%

CC1CC(NC(=O)CCn2c(=O)oc3ccccc32)CC(C)(C)C1 (stereo not drawn)
inactive: growth inhibition [1] 1.98% | growth inhibition [2] -2.1% | viability increase [3] -1.55% | viability [4] 97.1% | viability [5] 102% | inhibition [6] 1.02% | RAM network inhibition [7] 4.18%

Cc1ccc(S(=O)(=O)N(CC(=O)N2CCCC2)C2CCCCC2)cc1
inactive: growth inhibition [1] -1.14% | growth inhibition [2] 10.9% | viability increase [3] -1.79% | viability [4] 99% | viability [5] 95% | inhibition [6] 0.685% | RAM network inhibition [7] 2.21%

CCOc1ccc(-c2cc(NC(=O)Cn3ncc4c3-c3ccccc3OC4)on2)cc1OCC
inactive: growth inhibition [1] -7.96% | growth inhibition [2] -3.25% | viability increase [3] 1.4% | viability [4] 98.8% | viability [5] 91.2% | inhibition [6] 1.22% | RAM network inhibition [7] -0.17%

CCCc1cc(C(=O)NCc2cccs2)no1
inactive: growth inhibition [1] -11.4% | growth inhibition [2] 21.3% | viability increase [3] -3.29% | viability [4] 101% | viability [5] 94.1% | inhibition [6] 1.34% | RAM network inhibition [7] 0.74%

CCSc1nnc(NC(=O)CCn2c(=O)oc3ccccc32)s1
inactive: growth inhibition [1] -3.29% | growth inhibition [2] -6.38% | viability increase [3] -0.78% | viability [4] 102% | viability [5] 103% | inhibition [6] 0.22% | RAM network inhibition [7] 9.53%

NC(=O)CSc1ncc(-c2ccccc2)[nH]1
inactive: growth inhibition [1] -4.49% | growth inhibition [2] -3.75% | viability increase [3] -3.58% | viability [4] 101% | viability [5] 93.7% | inhibition [6] 0.715% | RAM network inhibition [7] 4.43%

COc1cc2c(cc1OC)CN(C(=O)C(C)(C)C)CC2
inactive: growth inhibition [1] -8.97% | growth inhibition [2] -7.4% | viability increase [3] 0.45% | viability [4] 105% | viability [5] 96.7% | inhibition [6] -0.13% | RAM network inhibition [7] -0.98%

CCOC(=O)c1sc(NC(=O)C2CC2)cc1C
inactive: growth inhibition [1] -9.29% | growth inhibition [2] -0.985% | viability increase [3] 0.54% | viability [4] 99.5% | viability [5] 89.4% | inhibition [6] 2.37% | RAM network inhibition [7] 0.98%

COc1cc(NC(=O)C(F)(F)F)cc(OC)c1
inactive: growth inhibition [1] -10.5% | growth inhibition [2] -13.3% | viability increase [3] -0.69% | viability [4] 98.2% | viability [5] 108% | inhibition [6] 0.22% | RAM network inhibition [7] 1.3%

CCOc1ccc(C2c3c(oc4cc(C)c(C)cc4c3=O)C(=O)N2CCCN2CCOCC2)cc1 (stereo not drawn)
inactive: growth inhibition [1] -1.96% | growth inhibition [2] -6.06% | viability increase [3] -3.05% | viability [4] 94.1% | viability [5] 94.6% | inhibition [6] 0.615% | RAM network inhibition [7] 2.24%

Cc1cccc(CCNC(=O)c2nnc(Cc3ccc(Cl)cc3)o2)c1
inactive: growth inhibition [1] -3.04% | growth inhibition [2] 1.66% | viability increase [3] 0.18% | viability [4] 102% | viability [5] 95.5% | inhibition [6] 1.27% | RAM network inhibition [7] 6.94%

Cc1ccc(C)c(C(=O)COC(=O)c2ccc(Br)o2)c1
inactive: growth inhibition [1] -12.9% | growth inhibition [2] -17.1% | viability increase [3] -0.26% | viability [4] 94.2% | viability [5] 86.2% | inhibition [6] 0.38% | RAM network inhibition [7] 1.4%

c1ccc(-n2ncc3c(NCc4cccnc4)ncnc32)cc1
inactive: growth inhibition [1] -9.01% | growth inhibition [2] 2.41% | viability increase [3] 3.3% | viability [4] 88.1% | viability [5] 83.6% | inhibition [6] 2.49% | RAM network inhibition [7] 0.31%
